PAFAH1B2 FP inh: inhibitors of human PAFAH1B2; P68402; 340,000 compounds, 1.2% hits; inhibition, % at 3.39 µM; recombinant PAFAH1B2, FP-rhodamine activity probe, fluorescence polarization; AID 492953;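 active means inhibition above the mean of all tested compounds plus 3 SD, cut at about 24% in these data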
PAFAH1B3 FP inh: inhibitors of human PAFAH1B3. recombinant PAFAH1B3, FP-rhodamine probe, fluorescence polarization. inhibition, % at 3.39 µM. AID 492972. 340,000 compounds, 0.28% hits. Q15102;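 active means inhibition above the screen-wide average of all tested compounds plus 3 SD, cut at about 25% in these data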
pPAFAH FP inh: pPAFAH (human) enzyme inhibition; Q13093; recombinant pPAFAH, FP-rhodamine probe fluorescence polarization; inhibition, % at 3.39 µM; 330,000 compounds, 1.5% hits; AID 463082;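 active means inhibition above the mean inhibition across the screen plus 3 SD, cut at about 25% in these data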;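 further: inhibitors block binding of the rhodamine activity-based probe so polarization drops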
ARFGAP1 inh: inhibitors of rat ARFGAP1; Arfgap1-stimulated ARF1 GTP hydrolysis, GDP FP detection; inhibition, % at 16.5 µM; 360,000 compounds, 0.26% hits; AID 651572;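 active means inhibition above a per-plate limit, mean inhibition of low control wells plus 3 SD, cut at about 25% in these data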
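Material: rat Arfgap1 catalytic domain, aa 1-136; also added: human ARF1(Δ1-17)-GTP substrate; compound dosing: one concentration, 16.5 µM, DMSO 1.26%; incubation: GTP hydrolysis reaction 2 h at 25 °C; measured by: Tracer-displacement fluorescence polarization with EDTA stop, 620/688 nm; evaluation: % inhibition from polarization; repeats: one replicate per compound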
PAFAH2 inh: PAFAH2 (human) inhibition; Q99487; recombinant PAFAH2, FP-rhodamine activity probe, fluorescence polarization; inhibition, % at 3.39 µM; 340,000 compounds, 0.99% hits;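 active means inhibition above the mean over all tested compounds plus 3 SD, cut at about 30% in these data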;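 further: inhibitors block probe labeling of enzyme so polarization drops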
ASAP1 inh: blocks human ASAP1-stimulated Arf1 GTP hydrolysis; Q9ULH1; GDP FP detection; inhibition, % at 16.5 µM; 360,000 compounds, 0.19% hits; in the data active means inhibition above about 25%
Target sequence (Q9ULH1 325-724 limits assumed): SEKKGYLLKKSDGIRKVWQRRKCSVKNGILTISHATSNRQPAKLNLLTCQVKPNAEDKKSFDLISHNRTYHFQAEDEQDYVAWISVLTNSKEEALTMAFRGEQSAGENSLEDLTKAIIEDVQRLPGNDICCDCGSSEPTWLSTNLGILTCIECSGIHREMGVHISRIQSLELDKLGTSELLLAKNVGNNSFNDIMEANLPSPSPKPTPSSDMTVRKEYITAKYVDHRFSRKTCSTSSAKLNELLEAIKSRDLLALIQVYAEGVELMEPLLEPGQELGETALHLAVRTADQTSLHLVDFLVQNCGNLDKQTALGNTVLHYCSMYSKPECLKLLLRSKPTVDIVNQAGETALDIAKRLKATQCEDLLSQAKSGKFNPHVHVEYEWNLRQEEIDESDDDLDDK
PAFAH1B3 conf FP: PAFAH1B3 (human) inhibition, confirmed | recombinant PAFAH1B3, FP-Rh activity-based probe, fluorescence polarization | 390 compounds, 30% hits | inhibition, % at 3.39 µM | shares compounds with PAFAH1B3 FP inh;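 active means average inhibition over triplicate runs above the hit cutoff set in the earlier primary screen, cut at about 25% in these data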
Numbers stand for hits; i = inactive; nt = no result shown; ! = not confirmed by another sample. The list is not random: actives were taken first. Their share in the collection is about 2.8%.

SMILES	PAFAH1B2 FP inh	PAFAH1B3 FP inh	pPAFAH FP inh	ARFGAP1 inh	PAFAH2 inh	ASAP1 inh	PAFAH1B3 conf FP
Cc1nc2ccc(C(=O)N/N=C/c3cc([N+](=O)[O-])ccc3O)cc2[nH]1	i	26.6	i	i	i	i	i
Sc1ccccc1N=Cc1cccs1	nt	nt	nt	i	nt	i	nt
C=CCC[C@@H](Cc1ccc(F)cc1)C(=O)OC[C@H](C)NC(=O)[C@@H](CC=C)CC(=O)N(CCO)Cc1ccccc1	i	i	i	i	i	i	nt
CCC/C(C)=N/NC(=O)c1ccccc1O	i	i	i	i	i	i	nt
COc1cc(C(=O)N/N=C/c2cn(Cc3cccc(F)c3)c3ccccc23)ccc1O	i	33.7	nt	i	i	i	i
C=CCC[C@H](Cc1ccc(F)cc1)C(=O)OC[C@@H](Cc1c[nH]c2ccccc12)NC(=O)[C@@H](CC=C)CC(=O)N[C@@H](CO)Cc1ccccc1	i	i	i	i	i	i	nt
O=[N+]([O-])c1ccc(Cl)c(S(=O)(=O)NCCc2ccccn2)c1	i	i	i	i	i	i	nt
O=C(Nc1cccn2nc(COCCO)nc12)C(c1ccccc1)c1ccccc1	nt	nt	nt	i	nt	i	nt
CC(=O)c1sc(C(C)(C)C)cc1NC(=O)/C=C/C(=O)O	i	43.6	i	i	i	i	35.1
CC(C)[C@H](NC(=O)C1CCCC1)C(=O)N1CCC[C@H]1C(=O)NCc1ccccc1	nt	nt	nt	i	nt	i	nt
Cc1nnc(NC(=O)CSc2nnc(CC(=O)Nc3ccccc3C)n2C)s1	i	i	i	i	i	i	nt
Nc1ccc(N(CCO)CCO)cc1	i	38	i	i	i	i	i
Cn1cc(CC(=O)Nc2ccc(Nc3cccnc3)cc2)c2ccccc21	nt	nt	nt	i	nt	i	nt
CC(C)C[C@H]1CN(CCCC[C@H]2CNC(=O)C(=O)N2CCc2ccc(O)cc2)C(=O)C(=O)N1CCc1ccccc1	nt	nt	nt	i	nt	i	nt
Cc1ccc2c(C)c(C)c(=O)n(C)c2c1	i	i	nt	i	i	i	nt
Cc1ccc(OCc2nc3ccccc3n2C(C(=O)Nc2c(C)cccc2C)C2CC2)cc1 (centres undefined)	nt	nt	nt	i	nt	i	nt
FC(F)(F)C1=Nc2cccc3cccc(c23)N1	i	35.3	nt	i	i	i	40.2
CCOc1ccccc1/C=C/c1nc2ccccc2[nH]c1=O	i	27.9	nt	i	i	i	i
COc1ccccc1NC(=O)COC(=O)C1CCCC1	i	i	i	i	i	i	nt
Nc1nc(NCc2ccco2)nn1-c1ccccc1	i	26.5	i	i	i	i	i
CC1=C(C(=O)OC2CCCCC2)C(c2ccccc2)NC(=O)N1 (centres undefined)	i	i	i	i	i	i	nt
O=C(Nc1cccc(-c2ccc(N3CCCCC3)nn2)c1)c1ccco1	i	i	i	i	i	i	nt
Cc1[nH]c2ccccc2c1CCNC(=O)c1ccc2c(c1[N+](=O)[O-])C(=O)c1ccccc1C2=O	i	44.0	i	i	i	i	67.0
CC(C)(C)OC(=O)CC(S(=O)(=O)c1ccccc1)S(=O)(=O)c1ccccc1	nt	nt	nt	i	nt	i	nt
COc1ccc(/C=N/NC(=O)c2cc(O)c(O)c(O)c2)cc1Cn1cc([N+](=O)[O-])cn1	i	39	nt	i	i	i	i
SMILES	PAFAH1B2 FP inh	PAFAH1B3 FP inh	pPAFAH FP inh	ARFGAP1 inh	PAFAH2 inh	ASAP1 inh	PAFAH1B3 conf FP
Cc1ccc(S(=O)(=O)/N=C2\C(=O)c3ccccc3C([O-])=C2n2cc[n+](CCC(C)C)c2)cc1	i	26	i	nt	i	nt	i
CCCCCCCN(c1ccccc1)C1C[C@H]2CCCC(=O)N3CC[C@@H](C1)[C@@H]23 (some centres undefined)	nt	nt	nt	i	nt	i	nt
O=C(CC[C@H]1O[C@@H](n2cnc3c(NC(=O)c4ccccc4)ncnc32)[C@H](O)[C@@H]1O)NCc1ccccn1	nt	nt	nt	i	nt	i	nt
Nc1ccc2nn(-c3ccc(F)cc3)nc2c1	i	28	i	i	i	i	i
CCc1cccc2c(N=O)c(O)[nH]c12	i	28.1	i	i	i	i	i
O=C1C(=O)c2c(ccc3ccccc23)-c2ccccc21	i	56	nt	i	i	i	i

Source: PubChem BioAssay (The Scripps Research Institute Molecular Screening Center)
